Test results published in ChEMBL document CHEMBL1134741, “Synthesis and preliminary pharmacological evaluation of coumestans with different patterns of oxygenation” (Bioorg Med Chem Lett, 2001).

How the values were obtained:
P06732 = assay: (§1) Concentration required to antagonise the creatine kinase release induced by Bothrops jararacussu venom; format: functional
[1] = target: GABA-A receptor; anion channel; assay: Inhibition of [3H]flunitrazepam binding to rat brain synaptosomes; format: subcellular
Procedure, shortened: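 Crude rat brain synaptosomes (200 µg protein; cerebellum and brainstem removed) were incubated with 0.2 nM [3H]-flunitrazepam in buffered Krebs solution for 90 min at 4 °C.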

Rattus norvegicus = species on record: Rattus norvegicus; assay: Tested for the inhibitory activity against rat kidney Na+, K+-ATPase; format: functional
Procedure, shortened: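 Na+,K+-ATPase was taken from partially purified rat kidney microsomes. Inhibition was measured by phosphate release (Fiske–Subbarow) using 1.2 mM ATP.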

[2] = target: T1, Polyunsaturated fatty acid 5-lipoxygenase (Homo sapiens, UniProt P09917); assay: Tested for the inhibitory activity against 5-lipoxygenase
T1 sequence (P09917 whole entry): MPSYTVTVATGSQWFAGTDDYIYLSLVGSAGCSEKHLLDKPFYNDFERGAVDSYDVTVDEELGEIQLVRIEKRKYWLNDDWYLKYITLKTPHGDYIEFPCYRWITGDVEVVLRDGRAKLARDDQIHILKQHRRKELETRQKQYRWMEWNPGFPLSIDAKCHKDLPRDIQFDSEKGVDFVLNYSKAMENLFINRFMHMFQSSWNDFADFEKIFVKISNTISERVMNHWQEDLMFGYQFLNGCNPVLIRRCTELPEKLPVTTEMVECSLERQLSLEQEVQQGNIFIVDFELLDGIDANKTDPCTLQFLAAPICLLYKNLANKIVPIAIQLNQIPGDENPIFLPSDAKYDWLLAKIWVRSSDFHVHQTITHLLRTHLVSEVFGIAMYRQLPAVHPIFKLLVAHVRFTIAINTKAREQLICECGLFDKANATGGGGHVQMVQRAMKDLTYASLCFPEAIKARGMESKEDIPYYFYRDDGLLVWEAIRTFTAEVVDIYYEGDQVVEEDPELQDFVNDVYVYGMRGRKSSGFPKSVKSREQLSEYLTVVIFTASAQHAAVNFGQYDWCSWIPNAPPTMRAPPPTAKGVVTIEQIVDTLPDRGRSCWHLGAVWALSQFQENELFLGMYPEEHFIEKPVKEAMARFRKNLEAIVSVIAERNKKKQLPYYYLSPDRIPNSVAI

[3] = Tested for antimyotoxic activity of the compound; format: functional
Bothrops jararacussu = assay: as §1; format: functional, organism-based

P06732, sequence (P06732 whole entry): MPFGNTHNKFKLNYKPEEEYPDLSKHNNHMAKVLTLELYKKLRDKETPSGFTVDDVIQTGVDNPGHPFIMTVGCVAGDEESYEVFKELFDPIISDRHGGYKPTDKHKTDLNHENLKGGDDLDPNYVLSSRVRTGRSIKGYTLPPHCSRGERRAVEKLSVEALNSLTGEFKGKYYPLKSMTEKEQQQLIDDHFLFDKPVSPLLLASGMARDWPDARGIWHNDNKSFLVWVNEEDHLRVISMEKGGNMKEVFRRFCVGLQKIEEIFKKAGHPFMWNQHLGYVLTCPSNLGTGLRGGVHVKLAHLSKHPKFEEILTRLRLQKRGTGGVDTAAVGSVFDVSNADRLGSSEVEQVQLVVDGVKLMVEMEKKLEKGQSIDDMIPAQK

Compound | Concentration (P06732) [µM] | IC50 [1] [nM] | IC50 (Rattus norvegicus) [nM] | other results
COc1cc2oc3c4ccc(O)cc4oc(=O)c3c2cc1O | 30 | – | – | –
O=c1oc2cc(O)ccc2c2oc3cc(O)c(O)cc3c12 | 30 | – | – | –
O=c1oc2cc(O)ccc2c2oc3cc4c(cc3c12)OCO4 | 30 | – | – | –
COc1cc(O)c2c(c1)oc(=O)c1c3cc(O)c(O)cc3oc21 [WEDELOLACTONE] | – | 2000 | 700 | IC50 [2]: 2500 nM
COc1cc2oc(=O)c3c4cc(OC)c(O)cc4oc3c2cc1O | 30 | – | – | –
COc1cc2oc(=O)c3c4cc(O)c(O)cc4oc3c2cc1O | – | > 100000 | 500 | IC50 [3]: 1000 nM; Concentration (Bothrops jararacussu): 30 µM
